Measurements reported in ChEMBL document CHEMBL1125639, “Synthesis and resolution of (+-)-7-chloro-8-hydroxy-1-(3'-iodophenyl)-3-methyl-2,3,4,5-tetrahydro- 1H-3- benzazepine (TISCH): a high affinity and selective iodinated ligand for CNS D1 dopamine receptor” (J Med Chem, 1991).
“And” between values parts separate entries of the source, which are not always exact repeats. Equal entries are not always repeated.

How the values were obtained:
[1] = (§1) Biodistribution ratio measured as the ratio of compound present in brain to that of blood at 4 hr after intravenous injection; type: ADME, organism-based; settings: rat, brain / blood
Outline: (§2)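 Male Sprague-Dawley rats (225-300 g) given 0.2 mL saline containing [125I]-labeled ligand (2-5 μCi, ~2200 Ci/mmol) via femoral vein under ether anesthesia; sacrificed at set times by cardiac excision. Brain and blood weighed and gamma-counted against diluted injectate; ratio taken from % dose/gram values, 3 rats per time point.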

[2] = tested on: Rattus norvegicus; test: as §1; type: ADME, organism-based; settings: brain, 4 h; outline: as §2
[3] = tested on: Rattus norvegicus; test: Ratio of regional brain distribution in striatum to that of cerebellum at 4 hr after intravenous injection; type: ADME, organism-based; settings: in vivo
Outline: (§3)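 After femoral-vein injection of [125I]-labeled ligand (2-5 μCi, ~2200 Ci/mmol, 0.2 mL saline, ether anesthesia) into male Sprague-Dawley rats (225-300 g), brains were dissected into cortex, striatum and cerebellum, weighed and gamma-counted. % dose/gram calculated against diluted initial dose; regional ratio = % dose/gram of region divided by that of cerebellum.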

[4] = tested on: Rattus norvegicus; test: Regional brain distribution of compound in rats cerebellum after an intravenous injection was measured at 1 hr; type: ADME, organism-based; settings: in vivo; outline: as §3
[5] = tested on: Rattus norvegicus; test: Regional brain distribution of compound in rats cerebellum after an intravenous injection was measured at 2 min; type: ADME, organism-based; settings: in vivo; outline: as §3
[6] = tested on: Rattus norvegicus; test: Regional brain distribution of compound in rats cerebellum after an intravenous injection was measured at 30 min; type: ADME, organism-based; settings: in vivo, 0.5 h; outline: as §3
[7] = tested on: Rattus norvegicus; test: Regional brain distribution of compound in rats cerebellum after an intravenous injection was measured at 4 hr; type: ADME, organism-based; settings: in vivo; outline: as §3
[8] = tested on: Rattus norvegicus; test: Regional brain distribution of compound in rats striatum after an intravenous injection was measured at 1 hr; type: ADME, organism-based; settings: in vivo; outline: as §3
[9] = tested on: Rattus norvegicus; test: Regional brain distribution of compound in rats striatum after an intravenous injection was measured at 30 min; type: ADME, organism-based; settings: in vivo, 0.5 h; outline: as §3
[10] = tested on: Rattus norvegicus; test: Regional brain distribution of compound in rats striatum after an intravenous injection was measured at 4 hr; type: ADME, organism-based; settings: in vivo; outline: as §3
[11] = tested on: Rattus norvegicus; test: Biodistribution of compound in rats blood after an intravenous injection was measured at 1 hr; type: ADME, organism-based; settings: in vivo
Outline: (§4)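 Male Sprague-Dawley rats (225-300 g), free access to food and water. Under ether anesthesia, given 0.2 mL saline containing 125I-labelled ligand (2-5 μCi, ~2200 Ci/mmol) into the femoral vein. Killed by cardiac excision at set times. Organs removed, weighed and gamma-counted. % dose/organ is taken against diluted injectate aliquots, with blood and muscle assumed to be 7% and 40% of body weight. Mean of 3 rats ± std dev.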

[12] = tested on: Rattus norvegicus; test: Biodistribution of compound in rats blood after an intravenous injection was measured at 24 hr; type: ADME, organism-based; settings: in vivo; outline: as §4
[13] = tested on: Rattus norvegicus; test: Biodistribution of compound in rats blood after an intravenous injection was measured at 2 min; type: ADME, organism-based; settings: in vivo; outline: as §4
[14] = tested on: Rattus norvegicus; test: Biodistribution of compound in rats blood after an intravenous injection was measured at 30 min; type: ADME, organism-based; settings: in vivo, 0.5 h; outline: as §4
[15] = tested on: Rattus norvegicus; test: Biodistribution of compound in rats blood after an intravenous injection was measured at 4 hr; type: ADME, organism-based; settings: in vivo; outline: as §4
[16] = tested on: Rattus norvegicus; test: Biodistribution of compound in rats brain after an intravenous injection was measured at 1 hr; type: ADME, organism-based; settings: in vivo
Outline: (§5)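 Rats (male Sprague-Dawley, 225-300 g) given the 125I ligand (2-5 μCi, ~2200 Ci/mmol) in 0.2 mL saline via the femoral vein under ether anesthesia, then killed at set times. Whole brain removed, weighed and gamma-counted. % dose/organ is taken against diluted injectate aliquots. Mean of 3 rats ± std dev.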

[17] = tested on: Rattus norvegicus; test: Biodistribution of compound in rats brain after an intravenous injection was measured at 24 hr; type: ADME, organism-based; settings: in vivo; outline: as §5
[18] = tested on: Rattus norvegicus; test: Biodistribution of compound in rats muscle after an intravenous injection was measured at 1 hr; type: ADME, organism-based, Muscle tissue; settings: in vivo; outline: as §4
[19] = tested on: Rattus norvegicus; test: Biodistribution of compound in rats muscle after an intravenous injection was measured at 24 hr; type: ADME, organism-based, Muscle tissue; settings: in vivo; outline: as §4
[20] = tested on: Rattus norvegicus; test: Biodistribution of compound in rats muscle after an intravenous injection was measured at 2 min; type: ADME, organism-based, Muscle tissue; settings: in vivo; outline: as §4
[21] = tested on: Rattus norvegicus; test: Biodistribution of compound in rats muscle after an intravenous injection was measured at 30 min; type: ADME, organism-based, Muscle tissue; settings: in vivo, 0.5 h; outline: as §4
[22] = tested on: Rattus norvegicus; test: Biodistribution of compound in rats muscle after an intravenous injection was measured at 4 hr; type: ADME, organism-based, Muscle tissue; settings: in vivo; outline: as §4
[23] = tested on: Rattus norvegicus; test: Biodistribution of compound in rats skin after an intravenous injection was measured at 1 hr; type: ADME, organism-based, Zone of skin; settings: in vivo; outline: as §4
[24] = tested on: Rattus norvegicus; test: Biodistribution of compound in rats skin after an intravenous injection was measured at 24 hr; type: ADME, organism-based, Zone of skin; settings: in vivo; outline: as §4
[25] = tested on: Rattus norvegicus; test: Biodistribution of compound in rats skin after an intravenous injection was measured at 4 hr; type: ADME, organism-based, Zone of skin; settings: in vivo; outline: as §4
[26] = tested on: Rattus norvegicus; test: Biodistribution of compound in rats spleen after an intravenous injection was measured at 1 hr; type: ADME, organism-based; settings: in vivo; outline: as §4
[27] = tested on: Rattus norvegicus; test: Biodistribution of compound in rats spleen after an intravenous injection was measured at 24 hr; type: ADME, organism-based; settings: in vivo; outline: as §4
[28] = Ratio of regional brain distribution in striatum to that of cerebellum at 2 min after intravenous injection; type: functional; outline: as §3
[29] = tested on: Rattus norvegicus; test: Biodistribution of compound in rats kidney after an intravenous injection was measured at 1 hr; type: ADME, organism-based; settings: in vivo; outline: as §4

## CN1CCc2cc(Cl)c(O)cc2[C@@H](c2cccc(I)c2)C1
[1]
  Kp at 4 h: 5.23
[2]
  Biodistribution: 5.23%
[3]
  Biodistribution: 56.5
[4]
  Biodistribution: 0.129
[5]
  Biodistribution: 1.03
[6]
  Biodistribution: 0.248
[7]
  Biodistribution: 0.011
[8]
  Biodistribution: 1.455
[9]
  Biodistribution: 7.09% and 5.23%
[10]
  Biodistribution: 0.6
[11]
  Biodistribution: 0.847
[12]
  Biodistribution: 0.046
[13]
  Biodistribution: 3.28
[14]
  Biodistribution: 0.773
[15]
  Biodistribution: 0.254
[16]
  Biodistribution: 0.568
[17]
  Biodistribution: 0.001
[18]
  Biodistribution: 8.59
[19]
  Biodistribution: 0.201
[20]
  Biodistribution: 10.8
[21]
  Biodistribution: 9.3
[22]
  Biodistribution: 1.17
[23]
  Biodistribution: 7.42
[24]
  Biodistribution: 0.288
[25]
  Biodistribution: 1.14
[26]
  Biodistribution: 0.123
[27]
  Biodistribution: 0.001
[28]
  Ratio: 1.28
[29]
  Biodistribution: 0.883
